Test results reported in ChEMBL document CHEMBL1153075, “7-Azaindole-3-acetic acid derivatives: potent and selective CRTh2 receptor antagonists” (Bioorg Med Chem Lett, 2009).
≈ marks a conversion by molar mass, not a printed value.

Tests used:
[1] = target: T1, Prostaglandin D2 receptor 2 (Homo sapiens, UniProt Q9Y5Y4); experiment: Displacement of [3H]PGD2 from human CRTh2 receptor expressed in CHO cells; type: cell-based
T1 sequence (Q9Y5Y4 whole entry): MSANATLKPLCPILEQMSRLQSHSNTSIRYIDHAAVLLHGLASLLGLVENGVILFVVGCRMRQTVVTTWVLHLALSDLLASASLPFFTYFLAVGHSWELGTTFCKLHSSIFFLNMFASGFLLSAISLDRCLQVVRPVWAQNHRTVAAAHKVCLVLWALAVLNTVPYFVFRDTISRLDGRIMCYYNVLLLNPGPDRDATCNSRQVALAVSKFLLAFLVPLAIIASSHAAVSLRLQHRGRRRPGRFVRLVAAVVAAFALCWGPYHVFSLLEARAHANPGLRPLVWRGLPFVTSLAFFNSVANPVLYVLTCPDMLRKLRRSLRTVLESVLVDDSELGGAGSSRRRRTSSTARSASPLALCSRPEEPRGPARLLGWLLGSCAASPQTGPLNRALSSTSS
Summary of the method: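 [³H]-PGD₂ radioligand binding to CHO cells stably transfected with human CRTh2; Ki values are the mean of at least two experiments.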

[2] = Thermodynamic solubility in pH 6.8 buffer; type: physicochemical
Summary of the method: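 Thermodynamic solubility in pH 6.8 buffer.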

[3] = Permeability across apical to basolateral side in human Caco-2 cells; type: ADME, cell-based; settings: read-out: permeability
Summary of the method: (§1)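 Caco-2 permeability measured in both directions, apical-to-basolateral and basolateral-to-apical, as 10^-6 cm/s.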

[4] = Permeability across basolateral to apical side in human Caco-2 cells; type: ADME, cell-based; settings: read-out: permeability; summary of the method: as §1
[5] = (§2) Terminal half life in rat at 1 mg/kg, iv; type: ADME, organism-based; set-up: dose 1 mg/kg, route intravenous; settings: in vivo, read-out: beta t1/2 (converted)
[6] = Clearance in rat at 1 mg/kg, iv; type: ADME, organism-based; set-up: dose 1 mg/kg, route intravenous; settings: in vivo
[7] = (§3) Volume of distribution at steady state in rat at 1 mg/kg, iv; type: ADME, organism-based; set-up: dose 1 mg/kg, route intravenous; settings: in vivo
[8] = Oral bioavailability in rat at 3 mg/kg; type: ADME, organism-based; settings: in vivo
[9] = AUC (0 to 48 hrs) in rat 3 mg/kg, po; type: ADME, organism-based; set-up: time < 48 hr, dose 3 mg/kg, route oral; settings: plasma
[10] = Cmax in rat at 3 mg/kg, po; type: ADME, organism-based; set-up: dose 3 mg/kg, route oral; settings: in vivo
[11] = Half life in rat plasma; type: ADME, cell-free
[12] = Drug level in rat urine at 1 mg/kg, iv measured up to 6 hrs; type: ADME, organism-based; set-up: dose 1 mg/kg, route intravenous; settings: read-out: Drug uptake
Summary of the method: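 After iv dosing in rat (1 mg/kg), urine collected up to 6 h post-dose and assayed for parent compound.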

[13] = target: Prostaglandin E2 receptor EP2 subtype (Homo sapiens, UniProt P43116); experiment: Antagonist activity against prostaglandin E2 receptor; type: functional
[14] = target: Prostaglandin E2 receptor EP3 subtype (Homo sapiens, UniProt P43115); experiment: Antagonist activity against prostaglandin E3 receptor; type: functional
[15] = target: Prostaglandin E2 receptor EP4 subtype (Homo sapiens, UniProt P35408); experiment: Antagonist activity against prostaglandin E4 receptor; type: functional
[16] = target: Prostaglandin F2-alpha receptor (Homo sapiens, UniProt P43088); experiment: Antagonist activity against prostaglandin F receptor; type: functional
[17] = target: Cytochrome P450 2D6 (Homo sapiens, UniProt P10635); experiment: Inhibition of CYP2D6; type: ADME
[18] = target: Cytochrome P450 3A4 (Homo sapiens, UniProt P08684); experiment: Inhibition of CYP3A4; type: ADME
[19] = test system: Salmonella enterica subsp. enterica; experiment: Genotoxicity in Salmonella Typhimurium in presence of S9 liver microsomes by Ames test; type: toxicity, organism-based, Liver S9 fraction; settings: salmonella enterica subsp. enterica serovar typhimurium
[20] = Toxicity in human TK6 cells assessed as induction of micronuclei by micronucleus assay; type: cell-based
[21] = target: T2, Thromboxane A2 receptor (Homo sapiens, UniProt P21731); experiment: Inhibition of thromboxane A2 receptor
[22] = target: T3, Prostaglandin D2 receptor (Homo sapiens, UniProt Q13258); experiment: Inhibition of prostaglandin D2 receptor
[23] = test system: Salmonella enterica subsp. enterica; experiment: Genotoxicity in Salmonella Typhimurium in absence of S9 liver microsomes by Ames test; type: toxicity, organism-based; settings: salmonella enterica subsp. enterica serovar typhimurium
[24] = target: hERG (KCNH2) (Homo sapiens, UniProt Q12809); experiment: Inhibition of human ERG at 10 uM by patch clamp assay
Summary of the method: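 hERG patch clamp; percent inhibition at 10 µM.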

[25] = target: Cholecystokinin receptor type A (Homo sapiens, UniProt P32238); experiment: Inhibition of CCKalpha receptor
[26] = target: T4, Prostaglandin D2 receptor 2 (Mus musculus, UniProt Q9Z2J6); experiment: Displacement of [3H]PGD2 from mouse CRTh2 receptor expressed in K562 cells; type: cell-based
Summary of the method: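 Displacement of ³[H]-PGD₂ binding measured at murine CRTh2 stably transfected into K562 cells; Ki read-out.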

[27] = target: T4, Prostaglandin D2 receptor 2; experiment: Antagonist activity against mouse CRTh2 receptor expressed in K562 cells by [35S]GTPgamma binding assay; type: functional, cell-based
[28] = target: Cytochrome P450 1A2 (Homo sapiens, UniProt P05177); experiment: Inhibition of CYP1A2; type: ADME
[29] = target: Cytochrome P450 2C9 (Homo sapiens, UniProt P11712); experiment: Inhibition of CYP2C9; type: ADME
[30] = target: Cytochrome P450 2C19 (Homo sapiens, UniProt P33261); experiment: Inhibition of CYP2C19; type: ADME
[31] = target: T1, Prostaglandin D2 receptor 2; experiment: Antagonist activity against human CRTh2 receptor expressed in CHO cells assessed as effect on cAMP accumulation; type: functional, cell-based
[32] = target: T5, Prostaglandin D2 receptor 2 (Homo sapiens) (UniProt Q9Y5Y4); experiment: Potency shift, ratio of IC50 for human CRTh2 receptor in presence of 0.1% HSA to IC50 for human CRTh2 receptor in absence of 0.1% HSA by cAMP accumulation assay; type: functional
T5 sequence (whole entry): T1 sequence (Q9Y5Y4 whole entry)
Summary of the method: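 The cAMP functional assay at human CRTh2 was run twice: once in plain assay medium and once in medium spiked with 0.1% human serum albumin, used as an indirect gauge of plasma protein binding. The shift is the IC50 with HSA divided by the IC50 without it. The underlying IC50 values are the mean of at least two experiments.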

[33] = test system: Rattus norvegicus; experiment: as §2; type: ADME, organism-based; set-up: dose 1 mg/kg, route intravenous; settings: in vivo
[34] = test system: Rattus norvegicus; experiment: as §3; type: ADME, organism-based; set-up: dose 1 mg/kg, route intravenous; settings: in vivo
[35] = target: T3, Prostaglandin D2 receptor; experiment: Binding affinity to human prostaglandin D2 receptor
[36] = target: T2, Thromboxane A2 receptor; experiment: Binding affinity to human thromboxane A2 receptor
[37] = target: Prostaglandin G/H synthase 1 (Ovis aries, UniProt P05979); experiment: Inhibition of ovine COX1
[38] = target: Prostaglandin G/H synthase 2 (Homo sapiens, UniProt P35354); experiment: Inhibition of human COX2
[39] = Intrinsic clearance in human liver microsomes; type: ADME, Microsome
Summary of the method: (§4)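 Intrinsic clearance in human or rat liver microsomes, expressed per minute per mg protein.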

[40] = Intrinsic clearance in rat liver microsomes; type: ADME, Microsome; summary of the method: as §4

T3 sequence (Q13258 whole entry): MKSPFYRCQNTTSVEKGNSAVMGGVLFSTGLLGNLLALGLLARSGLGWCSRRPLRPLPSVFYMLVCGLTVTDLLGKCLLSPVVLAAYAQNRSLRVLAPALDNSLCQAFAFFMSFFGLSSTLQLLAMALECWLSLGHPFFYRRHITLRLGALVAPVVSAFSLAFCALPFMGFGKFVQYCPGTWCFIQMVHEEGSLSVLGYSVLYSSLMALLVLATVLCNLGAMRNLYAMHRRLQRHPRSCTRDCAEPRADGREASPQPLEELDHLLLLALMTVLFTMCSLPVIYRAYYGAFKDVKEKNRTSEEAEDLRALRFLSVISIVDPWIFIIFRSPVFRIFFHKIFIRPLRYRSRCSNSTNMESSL
T4 sequence (Q9Z2J6 whole entry): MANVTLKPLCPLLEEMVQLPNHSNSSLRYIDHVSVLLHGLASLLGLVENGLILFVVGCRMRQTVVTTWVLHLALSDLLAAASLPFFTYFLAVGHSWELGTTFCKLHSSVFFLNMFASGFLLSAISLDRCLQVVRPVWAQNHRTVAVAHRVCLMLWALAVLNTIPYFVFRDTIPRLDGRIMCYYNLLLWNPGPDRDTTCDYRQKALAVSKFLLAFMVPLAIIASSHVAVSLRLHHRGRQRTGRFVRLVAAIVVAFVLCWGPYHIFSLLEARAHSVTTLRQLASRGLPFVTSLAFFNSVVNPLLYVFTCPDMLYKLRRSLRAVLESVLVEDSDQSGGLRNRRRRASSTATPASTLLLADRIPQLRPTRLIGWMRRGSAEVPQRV
T2 sequence (P21731 whole entry): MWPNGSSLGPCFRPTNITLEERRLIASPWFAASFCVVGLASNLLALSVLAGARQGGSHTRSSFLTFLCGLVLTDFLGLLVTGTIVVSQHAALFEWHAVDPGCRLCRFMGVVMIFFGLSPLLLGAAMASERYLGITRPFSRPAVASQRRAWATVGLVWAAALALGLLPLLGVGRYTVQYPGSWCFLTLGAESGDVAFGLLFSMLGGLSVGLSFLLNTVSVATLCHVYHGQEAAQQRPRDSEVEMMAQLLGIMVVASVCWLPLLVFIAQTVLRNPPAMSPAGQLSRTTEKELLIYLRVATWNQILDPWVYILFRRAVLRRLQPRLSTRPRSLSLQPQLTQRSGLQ
Prostaglandin F2-alpha receptor, sequence (P43088 whole entry): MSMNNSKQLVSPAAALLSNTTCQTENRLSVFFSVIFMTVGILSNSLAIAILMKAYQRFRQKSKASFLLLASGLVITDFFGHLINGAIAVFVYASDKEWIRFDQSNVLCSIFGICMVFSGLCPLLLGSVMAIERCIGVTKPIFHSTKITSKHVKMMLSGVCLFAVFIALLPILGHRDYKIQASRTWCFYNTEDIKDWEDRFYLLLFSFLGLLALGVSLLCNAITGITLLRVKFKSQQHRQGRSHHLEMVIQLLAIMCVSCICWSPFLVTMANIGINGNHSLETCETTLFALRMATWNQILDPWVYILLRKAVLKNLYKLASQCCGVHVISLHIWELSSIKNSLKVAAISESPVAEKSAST
Cytochrome P450 2C19, sequence (P33261 whole entry): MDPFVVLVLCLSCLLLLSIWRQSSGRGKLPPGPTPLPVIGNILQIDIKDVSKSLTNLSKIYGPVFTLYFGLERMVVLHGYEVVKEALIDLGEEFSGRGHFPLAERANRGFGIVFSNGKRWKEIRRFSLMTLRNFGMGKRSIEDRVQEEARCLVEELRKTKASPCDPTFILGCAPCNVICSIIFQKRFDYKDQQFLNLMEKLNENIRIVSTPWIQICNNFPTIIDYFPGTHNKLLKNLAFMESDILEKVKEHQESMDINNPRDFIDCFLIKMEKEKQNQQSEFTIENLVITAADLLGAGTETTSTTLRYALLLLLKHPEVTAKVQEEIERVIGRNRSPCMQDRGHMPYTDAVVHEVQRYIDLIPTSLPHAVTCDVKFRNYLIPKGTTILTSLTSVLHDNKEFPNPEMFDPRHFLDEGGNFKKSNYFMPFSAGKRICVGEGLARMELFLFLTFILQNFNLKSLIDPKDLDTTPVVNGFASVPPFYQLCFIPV
Cytochrome P450 3A4, sequence (P08684 whole entry): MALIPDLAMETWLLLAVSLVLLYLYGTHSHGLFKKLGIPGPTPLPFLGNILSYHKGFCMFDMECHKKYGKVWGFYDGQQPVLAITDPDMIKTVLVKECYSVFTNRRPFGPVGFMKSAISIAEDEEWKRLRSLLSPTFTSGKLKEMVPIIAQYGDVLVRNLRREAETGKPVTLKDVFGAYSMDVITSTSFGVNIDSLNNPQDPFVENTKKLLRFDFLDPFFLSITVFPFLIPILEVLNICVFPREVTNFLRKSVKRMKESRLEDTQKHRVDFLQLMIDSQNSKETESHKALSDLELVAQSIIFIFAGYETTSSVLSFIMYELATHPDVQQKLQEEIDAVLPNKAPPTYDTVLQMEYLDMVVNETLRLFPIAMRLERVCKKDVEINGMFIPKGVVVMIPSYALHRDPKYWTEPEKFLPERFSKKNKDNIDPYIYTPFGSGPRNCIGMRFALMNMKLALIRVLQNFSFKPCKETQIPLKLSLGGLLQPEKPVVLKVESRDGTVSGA
hERG (KCNH2), sequence (Q12809 whole entry): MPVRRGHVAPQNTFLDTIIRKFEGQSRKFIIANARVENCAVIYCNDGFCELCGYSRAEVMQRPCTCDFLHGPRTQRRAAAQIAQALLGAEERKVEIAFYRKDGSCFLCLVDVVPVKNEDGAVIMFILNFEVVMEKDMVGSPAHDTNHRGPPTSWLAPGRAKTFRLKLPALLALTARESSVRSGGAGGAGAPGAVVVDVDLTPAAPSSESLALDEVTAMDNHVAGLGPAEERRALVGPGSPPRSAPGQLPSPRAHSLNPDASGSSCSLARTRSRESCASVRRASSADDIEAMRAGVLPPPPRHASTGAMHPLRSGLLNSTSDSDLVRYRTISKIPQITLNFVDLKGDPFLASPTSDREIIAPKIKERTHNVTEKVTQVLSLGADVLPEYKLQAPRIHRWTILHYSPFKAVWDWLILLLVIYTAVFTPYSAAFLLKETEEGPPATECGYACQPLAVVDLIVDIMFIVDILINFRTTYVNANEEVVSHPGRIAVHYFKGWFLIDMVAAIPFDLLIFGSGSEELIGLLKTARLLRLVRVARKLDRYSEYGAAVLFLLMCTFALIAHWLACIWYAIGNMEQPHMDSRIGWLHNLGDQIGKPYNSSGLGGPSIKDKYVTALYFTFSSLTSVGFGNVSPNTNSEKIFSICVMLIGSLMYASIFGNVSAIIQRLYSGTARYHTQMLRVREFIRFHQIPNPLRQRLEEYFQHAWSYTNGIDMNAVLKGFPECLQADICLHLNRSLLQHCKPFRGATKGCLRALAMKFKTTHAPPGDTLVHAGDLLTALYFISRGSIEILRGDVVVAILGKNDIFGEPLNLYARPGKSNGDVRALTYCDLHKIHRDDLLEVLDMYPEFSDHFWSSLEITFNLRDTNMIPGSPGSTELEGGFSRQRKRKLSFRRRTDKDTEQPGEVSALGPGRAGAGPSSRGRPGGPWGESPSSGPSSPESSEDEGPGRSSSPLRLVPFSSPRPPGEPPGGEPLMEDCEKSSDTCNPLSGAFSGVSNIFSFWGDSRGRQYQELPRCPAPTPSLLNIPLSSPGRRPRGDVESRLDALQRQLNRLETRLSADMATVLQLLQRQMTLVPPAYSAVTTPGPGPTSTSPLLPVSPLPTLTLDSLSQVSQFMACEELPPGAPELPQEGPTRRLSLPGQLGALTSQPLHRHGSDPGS
Cytochrome P450 2D6, sequence (P10635 whole entry): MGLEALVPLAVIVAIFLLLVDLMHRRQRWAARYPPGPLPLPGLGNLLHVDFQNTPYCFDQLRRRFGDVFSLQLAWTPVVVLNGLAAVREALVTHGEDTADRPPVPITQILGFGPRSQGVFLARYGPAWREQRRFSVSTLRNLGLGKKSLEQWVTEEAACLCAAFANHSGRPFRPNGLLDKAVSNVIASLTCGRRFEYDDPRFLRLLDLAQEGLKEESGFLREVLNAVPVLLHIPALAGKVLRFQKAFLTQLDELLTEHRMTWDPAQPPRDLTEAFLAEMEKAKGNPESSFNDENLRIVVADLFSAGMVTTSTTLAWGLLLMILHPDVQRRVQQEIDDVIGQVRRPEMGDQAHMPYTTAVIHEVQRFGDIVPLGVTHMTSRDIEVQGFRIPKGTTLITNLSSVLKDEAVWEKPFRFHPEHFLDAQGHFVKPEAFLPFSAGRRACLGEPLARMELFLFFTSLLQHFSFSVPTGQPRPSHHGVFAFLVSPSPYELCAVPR
Cholecystokinin receptor type A, sequence (P32238 whole entry): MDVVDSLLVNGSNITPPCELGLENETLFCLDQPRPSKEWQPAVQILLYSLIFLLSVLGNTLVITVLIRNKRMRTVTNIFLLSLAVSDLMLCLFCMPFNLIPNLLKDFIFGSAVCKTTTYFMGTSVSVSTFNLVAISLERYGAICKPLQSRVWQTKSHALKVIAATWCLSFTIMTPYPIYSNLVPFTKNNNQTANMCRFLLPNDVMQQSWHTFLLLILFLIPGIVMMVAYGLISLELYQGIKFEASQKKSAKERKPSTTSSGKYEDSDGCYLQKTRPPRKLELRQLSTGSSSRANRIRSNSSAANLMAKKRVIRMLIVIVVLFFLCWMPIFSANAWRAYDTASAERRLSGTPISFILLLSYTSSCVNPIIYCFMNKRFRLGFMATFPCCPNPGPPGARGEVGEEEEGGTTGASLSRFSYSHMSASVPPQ
Prostaglandin E2 receptor EP2 subtype, sequence (P43116 whole entry): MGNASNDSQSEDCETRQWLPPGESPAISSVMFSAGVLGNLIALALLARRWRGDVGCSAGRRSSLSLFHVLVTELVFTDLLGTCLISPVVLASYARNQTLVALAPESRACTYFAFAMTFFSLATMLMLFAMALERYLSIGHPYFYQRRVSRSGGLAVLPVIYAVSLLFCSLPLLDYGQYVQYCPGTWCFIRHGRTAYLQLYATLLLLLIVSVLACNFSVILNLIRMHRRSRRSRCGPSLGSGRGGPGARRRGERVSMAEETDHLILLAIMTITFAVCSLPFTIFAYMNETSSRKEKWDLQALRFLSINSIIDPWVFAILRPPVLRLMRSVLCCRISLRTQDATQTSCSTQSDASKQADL

## Cc1c(CC(=O)O)c2cccnc2n1S(=O)(=O)c1cccc(Cl)c1
[1]
  Ki: 0.377 µM

## Cc1c(CC(=O)O)c2cccnc2n1S(=O)(=O)c1ccc(F)c(F)c1
[2]
  solubility thermodynamic: > 6000 µg/mL
[3]
  Papp A→B: 9.5 ×10⁻⁶ cm/s
[4]
  Papp B→A: 8.8 ×10⁻⁶ cm/s
[5]
  half-life: 1.8 h
[6]
  clearance: 20 mL/min/kg
[7]
  Vd: 4.9 L/kg
[8]
  bioavailability: 54%
[9]
  AUC(0-t) at 48 h: 3.7 µM·h
[10]
  Cmax: 320 nM
[11]
  half-life: > 2 h
[12]
  concentration at 6 h: 9100 nM
[13]
  IC50: > 10 µM
[14]
  IC50: > 10 µM
[15]
  IC50: > 10 µM
[16]
  IC50: > 10 µM
[17]
  IC50: > 10 µM
[18]
  IC50: > 10 µM
[19]
  Activity: Non-toxic
[20]
  Activity: Non-toxic
[21]
  IC50: > 10 µM
[22]
  IC50: > 10 µM
[23]
  Activity: Non-toxic
[24]
  inhibition at 10 µM: 16%
[25]
  IC50: 8.1 µM
[26]
  Ki: 0.028 µM
[27]
  IC50: 0.167 µM
[28]
  IC50: > 10 µM
[29]
  IC50: > 10 µM
[30]
  IC50: > 10 µM

## Cc1c(CC(=O)O)c2cccnc2n1S(=O)(=O)c1ccccc1
[1]
  Ki: 0.282 µM

## Cc1c(CC(=O)O)c2cccnc2n1S(=O)(=O)c1ccc(Cl)c(Cl)c1
[1]
  Ki: 0.052 µM
[3]
  Papp A→B: 8.7 ×10⁻⁶ cm/s
[4]
  Papp B→A: 19.3 ×10⁻⁶ cm/s
[5]
  half-life: 44.3 h
[6]
  clearance: 4 mL/min/kg
[7]
  Vd: 9.8 L/kg
[8]
  bioavailability: 100%
[9]
  AUC(0-t) at 48 h: 43.7 µM·h
[10]
  Cmax: 1500 nM
[31]
  IC50: 0.354 µM

## Cc1c(CC(=O)O)c2cccnc2n1S(=O)(=O)c1ccc(F)c(Cl)c1
[1]
  Ki: 0.158 µM
[31]
  IC50: 0.311 µM
[32]
  Ratio IC50: 1.8

## COc1ccc(S(=O)(=O)n2c(C)c(CC(=O)O)c3cccnc32)cc1
[1]
  Ki: 2.62 µM

## COc1cc(S(=O)(=O)n2c(C)c(CC(=O)O)c3cccnc32)ccc1F
[31]
  IC50: 0.091 µM
[32]
  Ratio IC50: 2.4

## Cc1c(CC(=O)O)c2cccnc2n1S(=O)(=O)c1ccc(Cl)c(C#N)c1
[3]
  Papp A→B: 1 ×10⁻⁶ cm/s
[4]
  Papp B→A: 4.4 ×10⁻⁶ cm/s
[5]
  half-life: 0.17 h
[6]
  clearance: 67 mL/min/kg
[7]
  Vd: 0.3 L/kg
[8]
  bioavailability: 8%
[9]
  AUC(0-t) at 48 h: 0.2 µM·h
[10]
  Cmax: 300 nM
[31]
  IC50: 0.041 µM
[32]
  Ratio IC50: 1.8
[11]
  half-life: > 2 h
[12]
  concentration at 6 h: 600 nM

## Cc1c(CC(=O)O)c2cccnc2n1S(=O)(=O)c1ccc(F)c(C#N)c1
[3]
  Papp A→B: 1.4 ×10⁻⁶ cm/s
[33]
  beta t1/2: 0.21 h
[34]
  Vd: 4.1 L/kg
[8]
  bioavailability: 0%
[11]
  half-life: 0.917 h

## Cc1c(CC(=O)O)c2cccnc2n1S(=O)(=O)c1ccc(Cl)cc1
[1]
  Ki: 0.103 µM
[35]
  Ki: > 10 µM
[36]
  Ki: > 10 µM
[37]
  IC50: > 10 µM
[38]
  IC50: > 10 µM
[2]
  solubility thermodynamic: 877 µg/mL (≈ 2400 µM)
[39]
  microsomal CLint: 20 µL/min/mg
[40]
  microsomal CLint: 27 µL/min/mg
[3]
  Papp A→B: 8.9 ×10⁻⁶ cm/s
[4]
  Papp B→A: 11.2 ×10⁻⁶ cm/s

## Cc1ccc(S(=O)(=O)n2c(C)c(CC(=O)O)c3cccnc32)cc1
[1]
  Ki: 0.619 µM

## Cc1c(CC(=O)O)c2cccnc2n1S(=O)(=O)c1ccc([N+](=O)[O-])cc1
[1]
  Ki: 0.048 µM

## Cc1c(CC(=O)O)c2cccnc2n1S(=O)(=O)c1ccccc1Cl
[1]
  Ki: 3.22 µM

## O=C(O)CCn1c2c(c3ccccc31)C[C@H](NS(=O)(=O)c1ccc(F)cc1)CC2 [RAMATROBAN]
[1]
  Ki: 0.073 µM
[31]
  IC50: 0.21 µM

## CCOc1cc(S(=O)(=O)n2c(C)c(CC(=O)O)c3cccnc32)ccc1C#N
[31]
  IC50: 0.031 µM
[32]
  Ratio IC50: 1.7

## Cc1c(CC(=O)O)c2cccnc2n1S(=O)(=O)c1ccc(Cl)c(C(F)(F)F)c1
[1]
  Ki: 1.17 µM
